Experimental data of several laboratories.
Each line is one published result; the experiments were not run side by side.
Effect on: enzyme activity
Action: inhibitor
SRC T341M: Proto-oncogene tyrosine-protein kinase Src (SRC, Homo sapiens, UniProt P12931, T341M)
SRC: Proto-oncogene tyrosine-protein kinase Src (SRC, Homo sapiens, UniProt P12931)

target | test | conditions | remaining activity [%] | Compound
SRC T341M | radiometric | 1 µM | 103 | Cc1cnc(NC2CCOCC2)nc1-n1cnc(C(=O)NC(CN)c2cc(F)cc(Cl)c2)c1 (stereo not drawn)
SRC | – | 10 µM | 99 | CC(C)(C)C(=O)c1sc(NC2CCCCC2)nc1N
SRC | – | 10 µM | 96.6 | Cc1sc(C(=O)NC2COC2)cc1-n1cc(NC(=O)Nc2c(F)cccc2Cl)cn1
SRC | – | 10 µM | 47 | Nc1nc(Nc2ccccc2)sc1C(=O)c1c(F)cccc1F
SRC T341M | – | 10 µM | 53 | CCCOc1ccc(OC)c(F)c1C(=O)c1ccc(C(=O)N[C@@H]2CNC[C@H]2NC(=O)c2ccc3[nH]ncc3c2)cc1
SRC | – | 10 µM | 104 | FC(F)c1nc2ccccc2n1-c1nc(N2CCOCC2)nc(N2CCOCC2)n1
SRC | – | 5 µM | 98.4 | O=C(Nc1cnn(-c2csc(C(=O)NC3COC3)c2)c1)Nc1c(F)cccc1Cl
SRC | – | 10 µM | 99 | Oc1cccc(-c2nc(N3CCOCC3)c3oc4ncccc4c3n2)c1
SRC | – | 10 µM | 0 | Cc1ccc(NC(=O)c2ccc(C)c(C(F)(F)F)c2)cc1C#Cc1nn(C2CCC(O)CC2)c2ncnc(N)c12 (stereo not drawn)
SRC | radiometric | 1 µM | 68 | CC(C)(C)c1nc(-c2cccc(NS(=O)(=O)c3c(F)cccc3F)c2F)c(-c2ccnc(N)n2)s1
SRC | radiometric | 10 µM | 72 | COc1cc(Nc2cnc(C#N)c(O[C@H](C)CN(C)C)n2)ncc1-c1cnn(C)c1
SRC | – | 1 µM | 89 | Cc1[nH]c(/C=C2\C(=O)Nc3ccc(F)cc32)c(C)c1C(=O)N[C@H]1CCN(C(=O)N(C)C)C1
